Results on 37 variants are retold here after the RNAGym collection of RNA variant scans (doi:10.1126/science.aae0568).

Sequences and labels used below:
B1: tRNA (parent)
chain: GUUCCGUUGGCGUAAUGGUAACGCGUCUCCCUCCUAAGGAGAAGACUGCGGGUUCGAGUCCCGUACGGAACG

This sample holds only a part of the variants without activity.

Variants of B1 are the subject of this data set. The data set can be described thus: yeast fitness relative to wild type (ratio to wild type); higher = fitter; tRNA-Arg(CCU), competitive growth, 37 C, YPD. The method in brief: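 Amplicons of the tRNA-Arg(CCU) gene were sequenced, 100-nucleotide paired-end, from the start population and from each end population of a pooled yeast competition. The competition, in six parallel replicates, lasted 24 hours in YPD at 37°C. Fitness relative to wild type was calculated from changes in genotype frequencies. Genotypes had to have ≥ 100 starting reads, and estimates < 0.5 were set to 0.5.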
For the variant GUACCGUUGGCGUAAUGGUAACGCGUCUCGCUCCUGAGGAGAAGAGUGCGGGUUCGAGUCCCGUACGGAACG [U3A C30G A36G C46G], the yeast fitness is at most 0.5.
Next, GUACCGUUGGCGUAAUGGUAACGCGUUUCCCUCCUAAGGAGAAGACUGCGGGUUCGAGUACCGUACGGAACG [U3A C27U C60A]: at most 0.5; GUACCGUUGGCGUAAUGGUAACGCGUCUCCCUCCUAAGGAGAAGACUGCCCGUUCAAGUCCCGUACGGAACG [U3A G50C G51C G56A]: at most 0.5.
Next, GUACCGUUGGCGUAAUGGUAACGCGUCUCCCUCCUAAGGAGAAGACUGCGGGUUUGAGUCCCGUACGGAACG [U3A C55U]: 0.876; GUACCAUUGGCGUUAUGGUAACGCGUCUCCCUGCUAAGGAGAAGACUGCGGGUUCGAGUCCCGUACGGAACG [U3A G6A A14U C33G]: at most 0.5; GUACCGUUGGCGUAAUGGUAACGCGUCUCCCUCCUAAGAAGAAGACUGUGGGUUCGAGUCCCGUACGGAACG [U3A G39A C49U]: 0.559.
Next, GUACCGUUGGCGUAAUGGUAACGCAUCUCCCUCCUAAAGAGAAGACUGCGGGUUCGAGUCCCGUACGGAACG [U3A G25A G38A]: 0.583; GUACCGUUGGCCUAAUGGUACCGCGUCUCCCUCCUCAGGAGAAGACUGUGGGUUCGAGUCCCGUACGGAUCG [U3A G12C A21C A36C C49U A70U]: at most 0.5; GUACCGUUCGCGUAAUGGUAACGCGUGUCCCUCAUAAGGAGAAGACUGCGGGUUCGAGUCCCGUACGGAACG [U3A G9C C27G C34A]: at most 0.5.
With GUACCGUUGGCGUAAUGGUAACGCGUCUCCCUCCUAAGGAGAAGACUGCGGGUUCGAGUCCUCUACGGAACG [U3A C62U G63C], the yeast fitness is at most 0.5.
With GUACCGUUGCCGUAAUCGUAACGCGUCUCCCUCCUACGGAGAAGACUGCCGGUUCGAGUCCCGUACGGAACG [U3A G10C G17C A37C G50C] the figure was at most 0.5.
As for GUACCAUUGGCGUAAUGGUAACGCGUCUCCUUCCUAAGGCGAAGACUGCGGGUUCGAGUCCCGUACGGAACG [U3A G6A C31U A40C], the yeast fitness was at most 0.5.
Consider GUACCGUUGCCGUAAUGGUAACGCGUCUCCCUCCUAAGCAGAAGACUACGGGUUCGAGUCCCGUACGGAACG [U3A G10C G39C G48A], for which the yeast fitness was at most 0.5.
With GUACCGUUGGCGAAAUGGUAAUGUGUCUCCCUCCUAAGGAGAAGACUGCGGGUUCGAGUCCCGUACGGAACG [U3A U13A C22U C24U] the figure was at most 0.5.
In the case of GUACCGUUGGCGUAAUGGUAACGCGACUCCCUCCUAAGGAGAAGACUGCGGGUUCGAGUCCCGUAUGGAACG [U3A U26A C66U], the yeast fitness was at most 0.5.
GUACCGUUGGCGUAAUGGUAACGCGUCUCCCUCCUAAGGAGAAGACUGCGGGUUCGAGUCCCGUAGGGAACG [U3A C66G]: the yeast fitness was 0.669.
With GUACCGUUGGCGUAAUGAUAACGCGUCUCCCUCCUAAGGAGAAGACUGGGGGUUGGAGUACAGUACGAUACG [U3A G18A C49G C55G C60A C62A G68A A69U] the figure was 0.623; with GUACCGUUGGCGCAAUGGUAACGCGUCUCCCUCCUAAGGAGAAGACUGGGGGUUCGAGUCCCGUACGGAACG [U3A U13C C49G], at most 0.5.
GUACCGUUGGCGUAAUGGAAACGUGUCUCCCUCCUAAGGAGAAGACUGCGGGUUCGAGUCCCGUACGGAACG [U3A U19A C24U]: the yeast fitness was 0.74.
Next, GUACCGUUGGCGUAAUGGCAACGCGUCUCCCUCCUAAGGAGAAGACUGCGGGUUCGAGUCCCGUACGGAACG [U3A U19C]: 0.875; GUACCGUUGGCGUAAUGGUAACACGUCUCCCUCCUAAGGAGAAGACUGCGGGUUCGAGUCCCGUACGGAGCG [U3A G23A A70G]: 0.561.
Next, GUACCGUUGGCGUAAUGGUAACGCGUCUCCCUCCUAAGGAGAAGACUGCGGGUUCGAGUCCCGUACAGAACG [U3A G67A]: 0.684; GUACCGUCGGCGUAAUGGUAACGCGUCUCCCUCCUUAGGAGAAGACUGCGGGGUCGAGUCCCGUACGGAACG [U3A U8C A36U U53G]: at most 0.5; GUACCGUUGGCGUAAUGGUAACGCGUCUCCCUUCUAAGGCGAAGACUGCGGGUUCGAGUCCCGUACGGAACG [U3A C33U A40C]: at most 0.5.
Turning to GUACCGUUGGCGUAAUGGUAACGCGUCUCCCUCCUAAGGAGAAGACUGCGGGUUCGAGUCCAGUACGGAACG [U3A C62A], the yeast fitness came out at 0.727.
With GUACCGUUGGCGUAAUCGUAACGCGUCUUCCUCCUAAGGAGAAGACUGCGGGUUCGAGUCCCGUACGGAACG [U3A G17C C29U] the figure was at most 0.5.
With GUACCGUUGGCGUAAUGGUAACGCGUCUCCCUCCUAAGGACAAGACUGCGGGUUCGAGUCCCCUUCGGAACG [U3A G41C G63C A65U], the yeast fitness is at most 0.5.
With GUACCGUUGGCGUAACGGUAACGCGUCUCCCUGCUAAGGAGAAGACUGCGGGUUCGAGUCCUGUACGGAACG [U3A U16C C33G C62U] the figure was at most 0.5.
For the variant GUACCGUUGGCGUAAUGGUAACGCGUCUCGCUUCUAAGGAGAAGACUGCGGGUUUGAGUCCCGUACGGAACG [U3A C30G C33U C55U], the yeast fitness is at most 0.5.
On to GUACCGUUGGCGUAAUAGUAAUGCGUCUCCCUCCUAAGGAGAAGACUGCGGGUUCGAGUCCCGUACGGAACG [U3A G17A C22U], for which the yeast fitness amounted to 0.559.
With GUACCGUUGGCGUAAUGGUAACGCGUCUCCAUCCUAAGGAGAAGACUGCGGGUUUGAGUCCCGUACGGAACG [U3A C31A C55U] the figure was at most 0.5; with GUACCGUUGGCGUAAUGGUAACGCGUCUCCUUCCUAAGGCGAAGACUGCGGGUUCGAGUCCCGAACGGAACG [U3A C31U A40C U64A], at most 0.5; with GUACCGUUGGCGUAAUGGUAACGCGUCUCCCUCCUAAGGAGAAGACUGCGGGUUCGAGUCUCGUACGGAACG [U3A C61U], 0.924.
With GUACCGUUGGCGUAAUGGUAACGCGUCUCCCUCUUAAGGAGAAGGCUGUGGGAUCGAGUCCCGUACGGAACG [U3A C34U A45G C49U U53A] the figure was at most 0.5; with GUACCGUUGGCGUAAUGGUAACCCGUCUCCCUCCUAAGGAGAAGGCUGCGGGUUCGAGUCCCGUACGGAACG [U3A G23C A45G], at most 0.5.
With GUACCGUUGGCGUAAUGGUAACGCGUCUCCCUCCUAAGGAGAAGACUGCGGGUUCGAAUCCCGUACGGAACG [U3A G58A] the figure was 1.01; with GUACCGUUGGCGUAAUGGUAACGCGUCUCCCUCCUAAGGAGAAGACUCCGGGUCAGAGUCCCGUACGGAACG [U3A G48C U54C C55A], at most 0.5.
